pIC50: −log10 of the molar value. Values after ≈ are worked out from the molar mass of the structure shown.
Assays:
HepG2 cells = test: HepG2 cytotoxicity assay; type: cell-based; conditions: Homo sapiens, HepG2, 48 h, read-out: Ctox.: IC50 HepG2
Procedure, shortened: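 HepG2 cells were harvested while actively growing, with monolayers kept ≤50 % confluent, in Eagle's MEM with 10 % FBS, 1 % NEAA and 1 % penicillin/streptomycin. They were seeded at about 3000 cells per well (1.2×10^5 cells mL−1) onto predispensed test compound. Plates were incubated 48 h at 37 °C, 80 % humidity and 5 % CO2, equilibrated 30 min at room temperature, then developed with CellTiter-Glo for 10 min before luminescence reading.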

M. tuberculosis H37Rv = M. tuberculosis H37Rv inhibition assay; type: cell-based; conditions: Mycobacterium tuberculosis, read-out: MIC H37Rv

Q: With `NNC(=O)c1ccncc1` [Isoniazid] as the compound, how does the pIC50 (HepG2 cells) read?
A: 3.68

Q: And the MIC (M. tuberculosis H37Rv)?
A: 1.8 µM (≈ 0.247 µg/mL)

Q: With `CO[C@H]1/C=C/O[C@@]2(C)Oc3c(C)c(O)c4c(O)c(c(/C=N/N5CCN(C)CC5)c(O)c4c3C2=O)NC(=O)/C(C)=C\C=C\[C@H](C)[C@H](O)[C@@H](C)[C@@H](O)[C@@H](C)[C@H](OC(C)=O)[C@@H]1C` [Rifampicin] as the compound, how does the pIC50 (HepG2 cells) read?
A: < 3.59

Q: And the MIC (M. tuberculosis H37Rv)?
A: 0.02 µM (≈ 0.0165 µg/mL)

Reference: paper PMC3743164 (Chemmedchem, 2013)
